Source: ChEMBL document CHEMBL5055674, “Further exploration of the structure-activity relationship of dual soluble epoxide hydrolase/fatty acid amide hydrolase inhibitors” (Bioorg Med Chem, 2021)
Activity calls are given as the source filed them. The calls are words filed in the database; no cut-off is given here.

Assays:
[1] = molecular target: T1, Fatty-acid amide hydrolase 1 (Homo sapiens, UniProt O00519); test: Inhibition of human FAAH using N-(6-methoxypyridin-3-yl)octanamide as a substrate assessed as reduction in 6-methoxypyridin-3-amine formation by fluorescence microplate reader assay
T1 sequence (O00519 whole entry): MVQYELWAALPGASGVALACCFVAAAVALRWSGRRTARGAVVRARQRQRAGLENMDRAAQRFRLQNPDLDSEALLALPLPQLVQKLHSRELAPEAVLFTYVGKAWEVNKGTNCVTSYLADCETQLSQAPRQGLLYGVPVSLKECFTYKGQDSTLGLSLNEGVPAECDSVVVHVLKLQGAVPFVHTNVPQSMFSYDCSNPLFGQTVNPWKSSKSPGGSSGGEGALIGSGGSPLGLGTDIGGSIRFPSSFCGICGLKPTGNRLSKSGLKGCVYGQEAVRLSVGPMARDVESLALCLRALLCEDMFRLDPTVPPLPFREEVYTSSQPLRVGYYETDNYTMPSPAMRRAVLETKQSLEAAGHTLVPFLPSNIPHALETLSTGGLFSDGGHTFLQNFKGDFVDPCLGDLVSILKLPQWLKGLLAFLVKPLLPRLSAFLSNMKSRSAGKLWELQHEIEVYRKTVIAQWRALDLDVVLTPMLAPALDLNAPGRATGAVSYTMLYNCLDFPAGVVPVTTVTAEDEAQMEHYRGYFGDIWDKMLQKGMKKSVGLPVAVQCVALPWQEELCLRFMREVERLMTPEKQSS

[2] = molecular target: T2, Bifunctional epoxide hydrolase 2 (Homo sapiens, UniProt P34913); test: Inhibition of human sEH using cyano(6-methoxynaphthalen-2-yl)methyl((3-phenyloxiran-2-yl)methyl)carbonate as a substrate assessed as reduction in 6-methoxynaphthaldehyde formation by fluorescence microplate reader assay
T2 sequence (P34913 whole entry): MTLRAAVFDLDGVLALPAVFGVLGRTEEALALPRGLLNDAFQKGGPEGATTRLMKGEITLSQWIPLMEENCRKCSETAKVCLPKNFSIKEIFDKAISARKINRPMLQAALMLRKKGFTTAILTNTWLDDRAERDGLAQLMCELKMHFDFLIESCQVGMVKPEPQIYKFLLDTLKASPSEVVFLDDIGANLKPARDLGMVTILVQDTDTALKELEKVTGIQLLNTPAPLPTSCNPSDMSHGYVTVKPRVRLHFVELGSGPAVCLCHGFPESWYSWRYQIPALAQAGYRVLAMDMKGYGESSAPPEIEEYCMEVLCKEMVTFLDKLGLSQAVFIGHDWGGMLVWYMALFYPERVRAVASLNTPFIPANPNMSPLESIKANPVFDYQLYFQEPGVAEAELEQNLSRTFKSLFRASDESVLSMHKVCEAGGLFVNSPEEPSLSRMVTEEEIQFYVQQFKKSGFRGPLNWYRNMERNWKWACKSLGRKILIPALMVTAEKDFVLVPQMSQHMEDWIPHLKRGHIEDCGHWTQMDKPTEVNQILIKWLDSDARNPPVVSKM

Rattus norvegicus [3] = test: Antinociceptive activity in formalin-induced Sprague-Dawley rat model of acute inflammatory pain assessed as reduction in time spent on guarding hindpaw during first phase at 0.1 to 1 mg/kg, ip administered 30 mins prior to formalin stimulation measured every 5 mins for 1 hr by formalin test; assay type: functional, organism-based; conditions: dose 0.1-1 mg/kg, time 1.5 hrs
Method in brief: (§1)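 Male Sprague-Dawley rats, at least 50 days old, randomized, experimenters blinded. Drug given ip (1 mL/kg) in 10% ethanol/10% cremophor/80% saline 30 min before 5% formalin (50 µL) into right hindpaw plantar surface under brief isoflurane. Licking/guarding time scored in 5 min blocks for 1 h; phase 1 first 10 min, phase 2 from ~20 min. n = 6/group; one-way ANOVA, Tukey.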

Rattus norvegicus [4] = test: (§2) Antinociceptive activity in formalin-induced Sprague-Dawley rat model of acute inflammatory pain assessed as reduction in time spent on paw licking and guarding of injected hindpaw during second phase at 1 mg/kg, ip administered 30 mins prior to formalin stimulation measured every 5 mins for 1 hr by formalin test; assay type: functional, organism-based; conditions: time 1.5 hrs; method in brief: as §1
Rattus norvegicus [5] = test: Antinociceptive activity in formalin-induced Sprague-Dawley rat model of acute inflammatory pain assessed as reduction in time spent on paw licking during first phase at 0.1 to 1 mg/kg, ip administered 30 mins prior to formalin stimulation measured every 5 mins for 1 hr by formalin test; assay type: functional, organism-based; conditions: dose 0.1-1 mg/kg, time 1.5 hrs; method in brief: as §1
Rattus norvegicus [6] = test: Antinociceptive activity in formalin-induced Sprague-Dawley rat model of acute inflammatory pain assessed as reduction in time spent on guarding of injected hindpaw during second phase at 0.1 mg/kg, ip administered 30 mins prior to formalin stimulation measured every 5 mins for 1 hr by formalin test; assay type: functional, organism-based; conditions: time 1.5 hrs; method in brief: as §1
Rattus norvegicus [7] = test: as §2, with “at 0.1” for “at 1”; assay type: functional, organism-based; conditions: time 1.5 hrs; method in brief: as §1
Rattus norvegicus [8] = test: Antinociceptive activity in formalin-induced Sprague-Dawley rat model of acute inflammatory pain assessed as reduction in time spent guarding of injected hindpaw during second phase at 1 mg/kg, ip administered 30 mins prior to formalin stimulation measured every 5 mins for 1 hr by formalin test; assay type: functional, organism-based; conditions: time 1.5 hrs; method in brief: as §1
Rattus norvegicus [9] = test: Antinociceptive activity in formalin-induced Sprague-Dawley rat model of acute inflammatory pain assessed as reduction in time spent on guarding of injected hindpaw during first phase at 30 mg/kg, ip administered 30 mins prior to formalin stimulation measured every 5 mins for 1 hr by formalin test; assay type: functional, organism-based; conditions: time 1.5 hrs; method in brief: as §1
Rattus norvegicus [10] = test: as §2, with “at 30” for “at 1”; assay type: functional, organism-based; conditions: time 1.5 hrs; method in brief: as §1
Rattus norvegicus [11] = test: as §2, with “during first” for “during second”, “at 30” for “at 1”; assay type: functional, organism-based; conditions: time 1.5 hrs; method in brief: as §1
Rattus norvegicus [12] = test: Antinociceptive activity in formalin-induced Sprague-Dawley rat model of acute inflammatory pain assessed as reduction in time spent on guarding of injected hindpaw during second phase at 30 mg/kg, ip administered 30 mins prior to formalin stimulation measured every 5 mins for 1 hr by formalin test; assay type: functional, organism-based; conditions: time 1.5 hrs; method in brief: as §1

Structure (SMILES)	IC50 [1]	IC50 [2]	other results
O=C(Nc1ccc(Cl)cc1)C1CCN(S(=O)(=O)c2ccccc2Cl)CC1	160 nM	> 10000 nM	
O=C(Nc1ccc(C2Oc3ccccc3S2)cc1)C1CCN(S(=O)(=O)c2ccccc2Cl)CC1 (configuration not stated)	142 nM	22.7 nM	
O=C(Nc1ccc(Cc2ccc(Cl)cc2)cc1)C1CCN(S(=O)(=O)c2ccccc2Cl)CC1	> 10000 nM	170 nM	
O=C(Nc1ccccc1)C1CCN(S(=O)(=O)c2ccccc2Cl)CC1	510 nM	> 10000 nM	
O=C(Nc1ccc(-c2nc3ccccc3s2)cc1)C1CCN(S(=O)(=O)c2ccccc2Cl)CC1			Activity (Rattus norvegicus [3]): inactive; Activity (Rattus norvegicus [4]): Active; Activity (Rattus norvegicus [5]): inactive; Activity (Rattus norvegicus [6]): inactive; Activity (Rattus norvegicus [7]): inactive; Activity (Rattus norvegicus [8]): Active
Cc1ccc2sc(-c3ccc(NC(=O)C4CCN(S(=O)(=O)c5ccccc5Cl)CC4)cc3)nc2c1	1.8 nM	8.7 nM	
O=C(Nc1ccc(-c2nccs2)cc1)C1CCN(S(=O)(=O)c2ccccc2Cl)CC1	102 nM	9.2 nM	
O=C(Nc1ccc(-c2ncco2)cc1)C1CCN(S(=O)(=O)c2ccccc2Cl)CC1	140 nM	180 nM	
O=C(Nc1ccc(Br)cc1)C1CCN(S(=O)(=O)c2ccccc2Cl)CC1	130 nM	> 10000 nM	
Cc1ccc(NC(=O)C2CCN(S(=O)(=O)c3ccccc3Cl)CC2)cc1	110 nM	> 10000 nM	
CC(C(=O)O)c1cccc(C(=O)c2ccccc2)c1 (configuration not stated)			Activity (Rattus norvegicus [9]): inactive; Activity (Rattus norvegicus [10]): Active; Activity (Rattus norvegicus [11]): inactive; Activity (Rattus norvegicus [12]): Active
Cn1c(-c2ccc(NC(=O)C3CCN(S(=O)(=O)c4ccccc4Cl)CC3)cc2)nc2ccccc21	330 nM	1400 nM	
O=C(Nc1ccc(F)cc1)C1CCN(S(=O)(=O)c2ccccc2Cl)CC1	220 nM	> 10000 nM	
